Experimental data taken from ChEMBL document CHEMBL1150128, “New antioxidant hydroquinone derivatives from the algicolous marine fungus Acremonium sp” (J Nat Prod, 2002).
The source made the active and inactive calls. The rule behind the calls is not given here.

Assays:
[1] = Antioxidant activity assessed as inhibition of linolenic acid peroxidation at 37 ug/mL by TBARS assay; type: functional
Procedure, shortened: (§1)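 Linolenic acid methyl ester (70 mM stock in EtOH) is oxidized with sample (1 or 0.2 mg/mL ethanolic stock) in 50 mM phosphate buffer pH 7.2 with SDS and FeSO4 in 0.025 M HCl. Incubation is 50 °C for 30 min, then covered at 60 °C for 30 min, then room temperature for 4 min. Readout is A532 minus A600, with % inhibition calculated against sample blank, control and blank.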

[2] = test system: Radical scavenging activity; test: Antioxidant activity assessed as DPPH free radical scavenging activity at 5 ug/mL; type: functional
Procedure, shortened: (§2)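 Ethanolic sample (1 mg/mL stock) is mixed with DPPH (1 mM stock) in EtOH, shaken briefly, and held at room temperature in the dark for 30 min. Radical scavenging is read as absorbance at 517 nm of sample versus control. Results are reported at the listed concentrations in µg/mL.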

[3] = target: Human immunodeficiency virus type 1 reverse transcriptase (Human immunodeficiency virus 1) (UniProt Q72547); test: Inhibition of HIV1 reverse transcriptase by ELISA
[4] = Antioxidant activity assessed as inhibition of linolenic acid peroxidation at 7.4 ug/mL by TBARS assay; type: functional; procedure, shortened: as §1
[5] = test system: Radical scavenging activity; test: Antioxidant activity assessed as DPPH free radical scavenging activity at 100 ug/mL; type: functional; procedure, shortened: as §2
[6] = test system: Radical scavenging activity; test: Antioxidant activity assessed as DPPH free radical scavenging activity at 500 ug/mL; type: functional; procedure, shortened: as §2
[7] = target: Tyrosine-protein kinase Lck (Homo sapiens) (UniProt P06239); test: Inhibition of p56lck by ELISA
Chain of Tyrosine-protein kinase Lck (Homo sapiens) (P06239 2-509 limits assumed): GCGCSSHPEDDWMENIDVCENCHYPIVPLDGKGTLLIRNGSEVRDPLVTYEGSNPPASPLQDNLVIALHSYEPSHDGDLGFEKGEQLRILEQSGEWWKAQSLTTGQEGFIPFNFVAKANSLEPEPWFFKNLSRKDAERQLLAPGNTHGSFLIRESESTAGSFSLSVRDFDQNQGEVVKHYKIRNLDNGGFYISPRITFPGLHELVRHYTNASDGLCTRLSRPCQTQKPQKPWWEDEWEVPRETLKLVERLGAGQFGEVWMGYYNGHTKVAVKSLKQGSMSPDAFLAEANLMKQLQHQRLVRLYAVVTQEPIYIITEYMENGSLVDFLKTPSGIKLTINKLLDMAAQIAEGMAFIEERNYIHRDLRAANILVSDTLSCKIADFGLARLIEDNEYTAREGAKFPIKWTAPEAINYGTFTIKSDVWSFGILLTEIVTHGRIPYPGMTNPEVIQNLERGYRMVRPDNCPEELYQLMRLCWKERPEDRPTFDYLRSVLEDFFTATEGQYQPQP

[8] = test system: Radical scavenging activity; test: Antioxidant activity assessed as DPPH free radical scavenging activity at 50 ug/mL; type: functional; procedure, shortened: as §2
[9] = test system: Radical scavenging activity; test: Antioxidant activity assessed as DPPH free radical scavenging activity at 25 ug/mL; type: functional; procedure, shortened: as §2

For `CC1(C)Oc2ccc(O)cc2CC1O` (centres undefined), the inhibition [1] was 9.2%, the Activity [2] was 25.7% and the Activity [3] was “inactive”. It also gave an inhibition [4] of -9.8%, an Activity [5] of 89.1% and an Activity [6] of 89.9%. The Activity [7] was “inactive”, the Activity [8] was 85.1% and the Activity [9] was 72.9%.

With `C=C(C)C1Cc2c(O)ccc(O)c21` (centres undefined) the inhibition [1] was 35.5%, the Activity [2] was 26% and the Activity [3] was “inactive”. The inhibition [4] was 13.9%, the Activity [5] was 90% and the Activity [6] was 90.1%. For the same compound, the Activity [7] was “inactive”, the Activity [8] was 90% and the Activity [9] was 85.5%.

For `COC(=O)C(CCC(=O)O)=C(C)C`, the inhibition [4] was -8.6%, the Activity [5] was 10.3% and the Activity [6] was 35.1%. For the same compound, the Activity [8] was 3.4%.

For `CC(C)=C(CCC(=O)O)C(=O)O`, the Activity [3] was “inactive”, the inhibition [4] was -9% and the Activity [5] was 3.8%. The Activity [6] was 15.3%, the Activity [7] was “inactive” and the Activity [8] was -0.5%.

With `CC(C)(O)C(O)Cc1cc(O)ccc1O` (centres undefined) the inhibition [1] was 16.6%, the inhibition [4] was 2% and the Activity [5] was 89.9%. It also gave an Activity [6] of 82.9%, an Activity [8] of 90.7% and an Activity [9] of 90.2%.

In the case of `Cc1cc(C(C)(C)C)c(O)c(C(C)(C)C)c1`, the inhibition [1] was 43.9%, the Activity [2] was 6% and the inhibition [4] was 36.2%. For the same compound, the Activity [5] was 63.8%, the Activity [6] was 89.8% and the Activity [8] was 41.1%. The Activity [9] was 24.2%.

For `OC[C@H]1O[C@@H](Oc2ccc(O)cc2)[C@H](O)[C@@H](O)[C@@H]1O`, the Activity [2] was 1.9%, the Activity [5] was 52.6% and the Activity [6] was 78.6%. It also gave an Activity [8] of 23.5% and an Activity [9] of 18.3%.

In the case of `CC(C)(O)C1Cc2cc(O)ccc2O1` (centres undefined), the inhibition [1] was 15.9%, the Activity [2] was 35.3% and the Activity [3] was “inactive”. For the same compound, the Activity [5] was 90.2%, the Activity [6] was 90.4% and the Activity [7] was “inactive”. The Activity [8] was 89.1% and the Activity [9] was 85.8%.

In the case of `C=C(C)C1Cc2c(O)ccc(O[C@@H]3O[C@H](CO)[C@@H](O)[C@H](O)[C@H]3O)c21` (some centres undefined), the Activity [2] was 5.6%, the Activity [3] was “inactive” and the Activity [5] was 43%. For the same compound, the Activity [6] was 79.9%, the Activity [7] was “inactive” and the Activity [8] was 27.7%. The Activity [9] was 17.5%.

In the case of `COC(=O)CCC(C(=O)O)=C(C)C`, the inhibition [4] was -8.6%, the Activity [5] was 10.3% and the Activity [6] was 35.1%. It also gave an Activity [8] of 3.4%.

Compound `C=C(C)C(CCC(=O)OC)C(=O)O` (centres undefined) has an inhibition [4] of -8.6%, an Activity [5] of 10.3% and an Activity [6] of 35.1%. For the same compound, the Activity [8] was 3.4%.
